This passage reports inhibition and Activity results from ChEMBL document CHEMBL3244377, “Synthesis and biochemical evaluation of nucleosides of naphthoquinone heterocycles” (J Med Chem, 1977).

Activity calls are given as the source filed them. The calls are words filed in the database; no cut-off is given here.

Experiment [1] deals with T1, Hypoxanthine-guanine phosphoribosyltransferase (Mus musculus) (UniProt P00493).
T1 sequence (whole entry): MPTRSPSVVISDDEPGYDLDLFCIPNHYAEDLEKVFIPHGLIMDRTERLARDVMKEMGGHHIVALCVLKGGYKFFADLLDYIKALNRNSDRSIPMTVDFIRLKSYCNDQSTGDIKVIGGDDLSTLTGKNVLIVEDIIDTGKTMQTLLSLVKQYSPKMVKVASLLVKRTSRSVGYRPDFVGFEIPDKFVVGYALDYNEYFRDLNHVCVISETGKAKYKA
The experiment can be described thus: Inhibition of hypoxanthine phosphoribosyltransferase in mouse Ehrlich ascites tumor cells assessed as decrease in purine nucleotide biosynthesis using [14C]hypoxanthine as substrate at 100 uM incubated for 20 mins followed by substrate addition for 60 mins by thin layer chromatography. Put shortly: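 Ehrlich ascites tumor cell suspensions were preincubated 20 min with compound at 100 μM. [14C]Hypoxanthine was then added at 100 μM for a further 60 min. Cells were disrupted, and adenine and guanine nucleotides were resolved by TLC. Radioactivity in individual nucleotides of treated cells was compared with untreated cells to derive apparent purine-metabolism enzyme rates and their inhibition.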

In another experiment the test system is Human alphaherpesvirus 1. The experiment in a line: Antiviral activity against Herpes simplex virus 1 by tissue culture assay. It is filed as functional, organism-based.
The next experiment concerns Human respirovirus 3. The experiment can be described thus: Antiviral activity against Parainfluenza virus 3 by tissue culture assay. The experiment is classed as functional, organism-based.
For the next experiment, the system named is Human rhinovirus A13. The experiment can be described thus: Antiviral activity against Rhinovirus 13 by tissue culture assay. The experiment is classed as functional.

As for `O=C1c2ccccc2C(=O)c2nn([C@@H]3O[C@H](CO)[C@@H](O)[C@H]3O)nc21`, in experiment [1], the inhibition stood at 72%. Besides, the outcome in the experiment with Human alphaherpesvirus 1, in the experiment with Human respirovirus 3 and with Human rhinovirus A13 was inactive.
On to `O=C1c2ccccc2C(=O)c2[nH]ncc21`, for which, in experiment [1], the inhibition was 5%. Moreover, the result in the experiment on Human alphaherpesvirus 1, in the experiment on Human respirovirus 3 and with Human rhinovirus A13 was inactive.
On to `O=C1c2ccccc2C(=O)c2nn([C@@H]3O[C@H](CO)[C@@H](O)[C@H]3O)cc21`, for which the inhibition in experiment [1] is 0%. Moreover, the outcome in the experiment with Human alphaherpesvirus 1, with Human respirovirus 3 and with Human rhinovirus A13 was inactive.
With `O=C1c2ccccc2C(=O)c2c1ncn2[C@@H]1O[C@H](CO)[C@@H](O)[C@H]1O`, the inhibition in experiment [1] turned out to be 68%. Besides, the outcome in the experiment with Human alphaherpesvirus 1, in the experiment on Human respirovirus 3 and with Human rhinovirus A13 was inactive.
Consider `O=C1c2ccccc2C(=O)c2[nH]nnc21`, for which the inhibition in experiment [1] worked out at 1%. The result with Human alphaherpesvirus 1, in the experiment with Human respirovirus 3 and in the experiment with Human rhinovirus A13 was inactive.
For `O=C1c2ccccc2C(=O)c2[nH]cnc21`, the inhibition in experiment [1] was 82%. Besides, the result in the experiment with Human alphaherpesvirus 1, with Human respirovirus 3 and with Human rhinovirus A13 was inactive.
